In ChEMBL document CHEMBL1124846, “Synthesis, antiproliferative, and antiviral activity of certain 4-substituted and 4,5-disubstituted 7-[(1,3-dihydroxy-2-propoxy)methyl]pyrrolo[2,3-d]pyrimidines” (J Med Chem, 1990) one finds IC50 and Activity data, which are given here for four compounds.

Assay [1] in a line: Cytotoxic activity against BSC cells. Particulars: Cercopithecidae. Format: cell-based. The method in brief: (§1)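 Cytotoxicity was scored visually in uninfected HFF or BSC-1 monolayers within the plaque-reduction assays. Drug-induced cytopathology was read at 35- and 60-fold magnification on a 0 to 4+ scale on the day plaques were stained and counted.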
The test system of assay [2] is Human alphaherpesvirus 1. Description: Inhibition of herpes simplex virus (HSV-1) in plaque reduction assay. Format: functional, organism-based. The method in brief: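 HSV-1 S-148 strain plaque reduction in BSC-1 monkey kidney monolayers, with about 100 PFU inoculum and compound dissolved in the overlay medium. IC50 came from linear regression of percent inhibition against log concentration, with a positive control in each set.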
In general terms: Plaques are areas of infected cells; plaque reduction assays count them against a control.

Assay [3] has as its system Human betaherpesvirus 5. Description: Inhibition of human cytomegalovirus (HCMV) in plaque reduction assay. The class given is functional, organism-based. The method in brief:
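HCMV Towne strain (plaque-purified P0) plaque reduction in HFF monolayers in MEM(E) with 10% FBS. Inoculum held about 50 PFU, with compound dissolved in the overlay medium. IC50 came from linear regression of percent inhibition against log concentration, with ganciclovir or acyclovir positive controls in every set; two to five experiments.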

Assay [4] in a line: Cytotoxic activity against HFF cells. Format: cell-based. Particulars: Homo sapiens. In a few lines: as §1
In assay [5] the test system is L1210. Description: In vitro inhibition of L1210 cell growth. The class given is functional, Mus musculus. On the set-up: concentration or dose not given beside the values. The method in brief: (§2)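 Murine L1210 leukemia cells in static suspension culture in Fischer's medium with compound for 4 days. Growth rate is the ratio of control to treated population doubling time; where the rate changed, the final rate was used. IC50 is the concentration giving 50% of control growth rate; single-concentration value at 100 μM.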

The subject of assay [6] is Neoplastic cell line. Description: Cytotoxic activity against KB cells. The class given is cell-based. Particulars: Homo sapiens. In a few lines:
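KB cells (human oral epidermoid carcinoma) grown in MEM(H) with 5% FBS. Compound effect on incorporation of radiolabelled precursors into DNA, RNA and protein was measured. IC50s came from linear regression of percent inhibition against log concentration, and the three IC50s were averaged.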

Assay [7] has as its system L1210. Put plainly: In vitro inhibition of L1210 cell growth to half of the control rate. The class given is functional, cell-based. To be noted: Mus musculus. The method in brief: as §2

Values joined by “and” are separate entries in the source; they are usually repeats but may differ in a detail not shown here. Equal entries are not always repeated. Bounds are passed on as bounds.

As usually defined, the IC50 is the concentration that gives 50% inhibition.

For `Nc1ncnc2c1ccn2COC(CO)CO`, the IC50 in assay [1], in assay [2], in assay [3] (Human betaherpesvirus 5) and in assay [4] was over 100 µM each time. In assay [5], this compound came in with an Activity of 106%.
For the compound `OC[C@H]1O[C@@H](n2cc(Br)c3c(NO)ncnc32)[C@H](O)[C@@H]1O`, the IC50 in assay [3] is 3 µM; in assay [3] (Human betaherpesvirus 5) it was 5.6 µM; in assay [4] it was over 100 µM; in assay [6], over 100 µM; in assay [7], 25 µM. The compound further showed an Activity in assay [5] of 10%.
As for `Nc1ncnc2c1c(I)cn2COC(CO)CO`, the IC50 was 4 µM in assay [2]; 3.1 µM and 0.9 µM in assay [3]; over 100 µM in assay [4]; 2.8 µM in assay [7]. In assay [5], this compound showed an Activity of 6%.
Turning to `CCNc1ncnc2c1c(Cl)cn2COC(CO)CO`, the IC50 was over 100 µM in assay [1]; over 100 µM in assay [2]; 100 µM in assay [3] (Human betaherpesvirus 5); over 100 µM in assay [4]; over 100 µM in assay [7]. This compound also registered an Activity in assay [5] of 78%.
